Laboratory results from ChEMBL document CHEMBL1671834, “Novel 3-aryl indoles as progesterone receptor antagonists for uterine fibroids” (ACS Med Chem Lett, 2011).
Calls of active or inactive are those of the source. The calls are words filed in the database; no cut-off is given here.

How the values were obtained:
[1] = tested on: Oryctolagus cuniculus; experiment: Agonist activity at progesterone receptor in sc dosed estrogen-primed immature New Zealand White rabbit assessed as stimulation of progesterone-induced endometrial transformation by McPhail assay; type: functional, organism-based
In short: (§1)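 Immature rabbits primed with estrogen, dosed sc without progesterone. Endometrial transformation scored by McPhail Index.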

[2] = tested on: Oryctolagus cuniculus; experiment: Antagonist activity at progesterone receptor in estrogen-primed immature New Zealand White rabbit assessed as inhibition of progesterone-induced endometrial transformation at 1 mg/kg, sc by McPhail assay; type: functional, organism-based; set-up: dose 1 mg/kg
In short: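 Immature rabbits primed with estrogen, given progesterone 1 mg/kg with test compound at various sc doses. Endometrial transformation scored by McPhail Index.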

[3] = tested on: Oryctolagus cuniculus; experiment: Agonist activity at progesterone receptor in estrogen-primed immature New Zealand White rabbit assessed as stimulation of progesterone-induced endometrial transformation at 30 mg/kg, sc by McPhail assay; type: functional, organism-based; set-up: dose 30 mg/kg; in short: as §1
[4] = tested on: Rattus norvegicus; experiment: Antagonist activity at progesterone receptor in orally dosed ovariectomized Sprague-Dawley rat assessed as reversal of R5020-induced down-regulation of estradiol-induced increase in complement 3 mRNA expression by C3 rat uterine assay; type: functional; conditions: po
In short: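 Ovariectomized rats dosed orally (mg/kg dose response). Estrogen (E2, 0.05 mg/kg) induces complement C3 mRNA in uterus. Progestin R5020 (0.1 mg/kg) down-regulates it. Read-out is reversal of the R5020 effect, expressed as fold over asoprisnil (5 mg/kg). ED50 derived from the dose response.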

[5] = target: T1, Androgen receptor (Homo sapiens, UniProt P10275); experiment: Displacement of [3H]methyltrienolone from human androgen receptor expressed in HEK293 cells; type: cell-based
T1 sequence (P10275 whole entry): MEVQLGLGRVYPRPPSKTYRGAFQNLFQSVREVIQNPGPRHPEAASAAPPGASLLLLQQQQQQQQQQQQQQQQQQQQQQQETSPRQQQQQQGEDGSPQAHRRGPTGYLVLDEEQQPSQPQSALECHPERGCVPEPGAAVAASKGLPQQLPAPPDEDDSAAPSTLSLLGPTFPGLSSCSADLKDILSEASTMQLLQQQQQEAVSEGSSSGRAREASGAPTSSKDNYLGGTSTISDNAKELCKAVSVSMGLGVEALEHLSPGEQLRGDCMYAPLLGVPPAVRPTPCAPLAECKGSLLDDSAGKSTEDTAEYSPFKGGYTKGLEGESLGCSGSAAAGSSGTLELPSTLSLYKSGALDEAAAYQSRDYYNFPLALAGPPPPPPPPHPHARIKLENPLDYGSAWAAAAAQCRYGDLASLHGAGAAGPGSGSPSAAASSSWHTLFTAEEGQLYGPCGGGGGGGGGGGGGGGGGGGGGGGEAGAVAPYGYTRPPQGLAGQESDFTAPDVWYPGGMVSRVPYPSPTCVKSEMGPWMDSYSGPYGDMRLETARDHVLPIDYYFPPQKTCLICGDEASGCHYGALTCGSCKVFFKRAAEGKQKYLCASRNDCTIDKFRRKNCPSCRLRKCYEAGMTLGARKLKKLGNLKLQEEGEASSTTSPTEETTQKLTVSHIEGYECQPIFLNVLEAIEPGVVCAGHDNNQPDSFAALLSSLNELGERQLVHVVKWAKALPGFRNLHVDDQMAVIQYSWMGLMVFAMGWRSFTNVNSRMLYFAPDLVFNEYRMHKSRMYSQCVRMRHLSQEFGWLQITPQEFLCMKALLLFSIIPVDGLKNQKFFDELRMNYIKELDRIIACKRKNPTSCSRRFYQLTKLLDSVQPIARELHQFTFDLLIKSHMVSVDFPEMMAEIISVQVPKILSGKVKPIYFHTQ

[6] = target: T2, Progesterone receptor (Homo sapiens, UniProt P06401); experiment: Displacement of [3H]methyltrienolone from human progesterone receptor expressed in HEK293 cells; type: cell-based
T2 sequence (P06401 whole entry): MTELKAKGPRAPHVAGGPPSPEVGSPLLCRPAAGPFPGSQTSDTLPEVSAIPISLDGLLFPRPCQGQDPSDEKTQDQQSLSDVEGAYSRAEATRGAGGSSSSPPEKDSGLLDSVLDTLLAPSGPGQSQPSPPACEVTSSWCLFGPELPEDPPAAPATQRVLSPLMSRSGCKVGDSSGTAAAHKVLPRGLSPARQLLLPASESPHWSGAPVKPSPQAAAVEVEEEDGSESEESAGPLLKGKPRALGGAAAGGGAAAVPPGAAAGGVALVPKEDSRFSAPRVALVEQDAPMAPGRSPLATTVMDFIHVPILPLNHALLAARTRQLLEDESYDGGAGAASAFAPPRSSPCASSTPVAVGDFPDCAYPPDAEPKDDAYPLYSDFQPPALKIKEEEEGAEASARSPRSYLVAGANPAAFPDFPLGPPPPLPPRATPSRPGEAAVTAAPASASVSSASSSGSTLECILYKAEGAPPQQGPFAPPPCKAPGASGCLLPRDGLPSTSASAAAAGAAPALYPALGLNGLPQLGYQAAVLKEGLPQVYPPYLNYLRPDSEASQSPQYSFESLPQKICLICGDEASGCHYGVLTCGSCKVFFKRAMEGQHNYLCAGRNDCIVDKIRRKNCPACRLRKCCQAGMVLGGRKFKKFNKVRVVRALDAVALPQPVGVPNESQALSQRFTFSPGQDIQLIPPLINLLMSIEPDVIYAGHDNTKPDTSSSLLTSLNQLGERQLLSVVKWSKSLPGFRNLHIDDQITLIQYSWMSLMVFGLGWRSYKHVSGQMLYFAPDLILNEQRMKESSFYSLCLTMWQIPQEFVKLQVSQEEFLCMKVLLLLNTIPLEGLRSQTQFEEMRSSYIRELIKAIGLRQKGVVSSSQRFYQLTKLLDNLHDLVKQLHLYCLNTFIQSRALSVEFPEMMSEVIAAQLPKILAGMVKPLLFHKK
In short: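 Competitive binding to recombinant full-length human receptors against tritium-labelled standards. Values are geometric means of at least duplicate determinations.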

[7] = target: T3, Progesterone receptor (Homo sapiens) (UniProt P06401); experiment: Antagonist activity at human progesterone receptor expressed in HEK293 cells assessed as inhibition of […]-induced transcriptional activity by GRE-driven luciferase reporter gene assay relative to untreated control; type: functional, cell-based; set-up: concentration or dose not given beside the values; conditions: concentration not given here
T3 sequence (whole entry): T2 sequence (P06401 whole entry)
In short: (§2)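 Transcription assay in HEK293 cells cotransfected with full-length human receptor. Values are geometric means of at least duplicate determinations.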

[8] = target: T4, Mineralocorticoid receptor (Homo sapiens) (UniProt P08235); experiment: Antagonist activity at human mineralocorticoid receptor expressed in HEK293 cells assessed as inhibition of […]-induced transcriptional activity by GRE-driven luciferase reporter gene assay relative to untreated control; type: functional, cell-based; set-up: concentration or dose not given beside the values; conditions: concentration not given here; in short: as §2
T4 sequence (whole entry): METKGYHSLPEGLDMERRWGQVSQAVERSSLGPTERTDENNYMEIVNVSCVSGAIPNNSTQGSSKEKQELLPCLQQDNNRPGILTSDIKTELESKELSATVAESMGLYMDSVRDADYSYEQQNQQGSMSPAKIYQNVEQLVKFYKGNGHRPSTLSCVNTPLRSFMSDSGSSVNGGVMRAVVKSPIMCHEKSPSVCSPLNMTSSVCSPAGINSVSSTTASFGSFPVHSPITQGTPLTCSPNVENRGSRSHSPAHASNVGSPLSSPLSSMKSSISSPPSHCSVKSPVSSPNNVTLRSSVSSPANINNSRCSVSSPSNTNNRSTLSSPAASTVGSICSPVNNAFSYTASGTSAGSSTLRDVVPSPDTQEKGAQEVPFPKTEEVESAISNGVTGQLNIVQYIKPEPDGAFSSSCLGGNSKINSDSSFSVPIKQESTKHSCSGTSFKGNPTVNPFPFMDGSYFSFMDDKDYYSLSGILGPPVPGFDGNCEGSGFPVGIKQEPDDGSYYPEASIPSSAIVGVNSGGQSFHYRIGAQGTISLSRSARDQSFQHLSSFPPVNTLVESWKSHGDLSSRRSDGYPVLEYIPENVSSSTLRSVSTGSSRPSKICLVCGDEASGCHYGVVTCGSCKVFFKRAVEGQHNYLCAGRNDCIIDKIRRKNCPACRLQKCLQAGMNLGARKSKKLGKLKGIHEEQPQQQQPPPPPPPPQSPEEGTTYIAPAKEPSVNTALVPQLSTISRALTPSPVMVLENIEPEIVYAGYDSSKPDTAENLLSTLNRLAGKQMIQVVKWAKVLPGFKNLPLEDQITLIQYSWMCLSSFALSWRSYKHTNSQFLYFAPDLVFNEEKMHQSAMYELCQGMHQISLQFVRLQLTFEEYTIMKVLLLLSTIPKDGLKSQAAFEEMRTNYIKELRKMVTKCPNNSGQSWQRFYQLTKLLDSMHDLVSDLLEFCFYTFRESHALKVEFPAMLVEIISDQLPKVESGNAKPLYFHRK

[9] = target: T2, Progesterone receptor; experiment: Antagonist activity at human progesterone receptor expressed in HEK293 cells assessed as inhibition of […]-induced transcriptional activity by GRE-driven luciferase reporter gene assay; type: functional, cell-based; in short: as §2

Row | SMILES | Activity [1] | Activity [2] | Activity [3] | ED50 [4] | Ki [5] | Ki [6] | inhibition [7] | inhibition [8] | IC50 [9]
1 | CC#C[C@]1(O)CC[C@H]2[C@@H]3CCC4=CC(=O)CCC4=C3[C@@H](c3ccc(N(C)C)cc3)C[C@@]21C | inactive | Active |  |  |  |  |  |  | 
2 | COC[C@]1(OC)CC[C@H]2[C@@H]3CCC4=CC(=O)CCC4=C3[C@@H](c3ccc(/C=N/O)cc3)C[C@@]21C [ASOPRISNIL] |  | Active | Active | 0.31 mg/kg |  |  |  |  | 
3 | C[C@@](c1ccc(F)cc1F)(c1c[nH]c2c(NS(C)(=O)=O)cccc12)C1CC1 |  |  |  |  | 0.211 µM | 0.464 µM | 89.7% | 62.9% | 0.715 µM
4 | C[C@](c1ccc(F)cc1F)(c1c[nH]c2c(NS(C)(=O)=O)cccc12)C1CC1 |  |  |  |  | 0.676 µM | 1.23 µM | 94.5% | 87% | 2.02 µM
